system: MOLM-13; experiment: Induction of apoptosis in human MOLM13 cells assessed as caspase 3/7 activation after 16 hrs by fluorescence assay; type: functional, cell-based; details: Homo sapiens, MOLM-13, 16 h; read-out: IC50
Procedure, shortened: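 MOLM-13 cells at 30000/well in RPMI, held up to 24 h (37 °C, 5% CO2), then exposed 16 h to compound or DMSO. Buffer with 10 mM HEPES pH 7.5, 2 mM EDTA, 0.1% CHAPS and 25 μM Z-DEVD-R110 substrate added; fluorescence read once signal stabilized. Percent apoptotic increase calculated relative to control cells.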

SMILES	IC50
CCC(=O)Nc1ccnc(Sc2c(OC)nc(N3CCN(C)CC3)nc2OC)n1	142 µM
CCC(=O)Nc1cccc(Sc2ccc(N3CCN(C)CC3)nc2OC)c1	39 µM
CCOc1nc(N2CCN(C)CC2)nc(OCC)c1Sc1nc(N)cc(NC(=O)C2CC2)n1	95 µM
COc1nc(N2CCN(C)CC2)ccc1Sc1cccc(NC(=O)CN)c1	21 µM
Cc1nc(N2CCN(C)CC2)nc(C)c1Sc1nccc(NC(=O)C2CC2)n1	68 µM
C=CCC(=O)Nc1cccc(Sc2c(OC)nc(N3CCN(C)CC3)nc2OC)c1	65 µM
COc1nc(N2CCN(C)CC2)ccc1Sc1nccc(NC(=O)C2CC2)n1	63 µM
CCC(=O)Nc1ccnc(Sc2ccc(N3CCN(C)CC3)nc2OC)n1	102 µM
COc1nc(N2CCN(C)CC2)nc(OC)c1Sc1nccc(NC(C)=O)n1	150 µM

Other lines, results leading:

IC50	SMILES
1.7 µM	CN1CCN(c2ncc(Sc3cccc(NC(=O)C4CCCN4)c3)c(OCc3ccccc3)n2)CC1 (stereo not drawn)
2.4 µM	CC(C)C(N)C(=O)Nc1cccc(Sc2cnc(N3CCN(C)CC3)nc2OCc2ccccc2)c1 (stereo not drawn)
2 µM	CC(N)C(=O)Nc1cccc(Sc2cnc(N3CCN(C)CC3)nc2OCc2ccccc2)c1 (stereo not drawn)
25.2 µM	CN1CCN(c2ncc(Sc3cccc(NC(=O)CN)c3)c(-c3ccccc3)n2)CC1
10.2 µM	CC(=O)Nc1cccc(Sc2cnc(N3CCN(C)CC3)nc2OCc2ccccc2)c1
7.8 µM	CN1CCN(c2ncc(Sc3cccc(NC(=O)CN)c3)c(OCc3ccncc3)n2)CC1
4.1 µM	CN1CCN(c2ncc(Sc3cccc(NC(=O)c4ccccc4)c3)c(OCc3ccccc3)n2)CC1

same assay, conditions: molm-13

IC50	SMILES
ND(Insoluble)	COc1nc(N2CCN(C)CC2)nc(OC)c1Sc1cccc(NC(=O)C2CCCCC2)c1

system: Kasumi 1; experiment: Cytotoxicity against human Kasumi-1 cells after 72 hrs by alamar blue assay; type: functional, cell-based; details: Homo sapiens, Kasumi 1, 72 h; read-out: IC50
Procedure, shortened: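 Alamar Blue (resazurin) viability assay: attached cells (SKBr3) plated at 8000/well, suspension cells (Kasumi-1) at 20000/well, left 24 h at 37 °C, then drug added in triplicate for 72 h. Alamar Blue 50 μM added, fluorescence read 6 h later (ex 530, em 580 nm). Growth inhibition versus control corrected for time-zero population; IC50 = concentration giving 50% growth inhibition.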

SMILES	IC50
CN1CCN(c2ncc(Sc3cccc(NC(=O)C4CCCN4)c3)c(OCc3ccccc3)n2)CC1 (stereo not drawn)	2.9 µM
CC(C)C(N)C(=O)Nc1cccc(Sc2cnc(N3CCN(C)CC3)nc2OCc2ccccc2)c1 (stereo not drawn)	3.1 µM
CC(N)C(=O)Nc1cccc(Sc2cnc(N3CCN(C)CC3)nc2OCc2ccccc2)c1 (stereo not drawn)	4.8 µM
CN1CCN(c2ncc(Sc3cccc(NC(=O)CN)c3)c(-c3ccccc3)n2)CC1	20.8 µM
COc1nc(N2CCN(C)CC2)ccc1Sc1cccc(NC(=O)CN)c1	19.1 µM
CC(=O)Nc1cccc(Sc2cnc(N3CCN(C)CC3)nc2OCc2ccccc2)c1	5.2 µM
CN1CCN(c2ncc(Sc3cccc(NC(=O)CN)c3)c(OCc3ccncc3)n2)CC1	10.7 µM
Cc1nc(N2CCN(C)CC2)nc(C)c1Sc1nccc(NC(=O)C2CC2)n1	60.5 µM
CN1CCN(c2ncc(Sc3cccc(NC(=O)c4ccccc4)c3)c(OCc3ccccc3)n2)CC1	3.1 µM
COc1nc(N2CCN(C)CC2)ccc1Sc1nccc(NC(=O)C2CC2)n1	58.5 µM

same assay, conditions: kasumi 1

SMILES	IC50
COc1nc(N2CCN(C)CC2)nc(OC)c1Sc1cccc(NC(=O)C2CCCCC2)c1	ND(Insoluble)

From ChEMBL document CHEMBL3124909, “Heat shock protein 70 inhibitors. 2. 2,5'-thiodipyrimidines, 5-(phenylthio)pyrimidines, 2-(pyridin-3-ylthio)pyrimidines, and 3-(phenylthio)pyridines as reversible binders to an allosteric site on heat shock protein 70” (J Med Chem, 2014)
